# Reference: ChEMBL document CHEMBL4513216, “Probing the Open Global Health Chemical Diversity Library for Multistage-Active Starting Points for Next-Generation Antimalarials” (ACS Infect Dis, 2020)
# Test: Toxicity liver stage against HepG2, at 10uM
# Assay type: cell-based
# Set-up: test concentration 10 uM, cell line HepG2-A16-CD81EGFP
# Details: human, HepG2-A16-CD81EGFP cells; read-out: INHIBITION
# How it was run: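 Uninfected HepG2-A16-CD81EGFP cells, 3 × 10^3 per well, 1536-well, plated on prespotted compound at 10 μM final, parasite-free screening media added to match infected plates; puromycin 10 μM positive, DMSO 0.5% negative; run in parallel with 48 h PbLuc assay at 37 °C, 5% CO2; viability by CellTiter-Glo luminescence, normalized to controls.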
row,Structure (SMILES),cytotoxicity at 10 µM [%]
1,CS(=O)(=O)N1CCN(C(=O)CN2CCCc3c(F)cc(F)cc32)CC1,-1.52
2,Cc1nc(C)c(CN2CCOC[C@H](Oc3cnccn3)C2)s1,-5.33
3,CN1CCN2C(=O)N(C3CCOCC3)C[C@H]2C1,0.523
4,CC(=O)N1CCN(CCNC(=O)c2nc3ccccc3c(=O)[nH]2)CC1,6.45
5,O=C(Cc1ccc(Cl)s1)Nc1ccc2c(c1)C(=O)NC2=O,-7.19
6,O=C1CN(C(=O)c2nnn(-c3ccc(C(F)(F)F)cc3)n2)CCN1,-2.77
7,CCN1CCNC(=O)C12CCN(S(=O)(=O)c1ccccc1)CC2,0.464
8,CC(=O)N1CCC2(CC1)CN(C(=O)c1cccc3[nH]ccc13)CCO2,-149
9,COCCn1ccc(=O)c(OCC(=O)Nc2ccccc2)c1C,3.72
10,CCCc1cc(C(=O)Nc2nc(SC)ns2)n(C)n1,8.49
11,O=C(c1cc2c(s1)CCC2)N1CCCC(c2cnccn2)C1 (stereo not drawn),-1.67
12,CCc1c(C)noc1-c1cnc(NC2CC2)nc1-c1cnc(C)cn1,-29
13,Brc1cccc(-c2noc(C3COCCO3)n2)c1 (stereo not drawn),8.71
14,CCOc1ccc(NC(=O)c2cccc(OC)c2OC)cc1,1.64
15,Cc1csc(-c2ccc(NC(=O)N3CCOCC3)cc2)n1,-9.2
16,CCN(CC(C)C#N)C(=O)c1cccc(COc2ccc(C)nc2)c1 (stereo not drawn),5.8
17,CC(=O)Nc1cc(-c2cccc(F)c2F)n[nH]1,-0.305
18,NC(=O)C1Cc2ccccc2CN1CCC(=O)N1CCc2ccccc21 (stereo not drawn),-4.23
19,Cn1cc(N2CCN(c3ccc(C#N)cc3F)CC2=O)cn1,-2.14
20,NC(=O)NC1(C(=O)N2CCc3c(Cl)cccc3C2)CCCCC1,-3.45
21,CC(C)(C)NC(=O)c1cnc2n1CCCC2,-3.32
22,O=C(c1csnn1)N1CCc2ccccc21,5.35
23,CCC(CC)(CNC(=O)OC(C)(C)C)NC(=O)C1CC1,-0.708

row,Structure (SMILES),cytotoxicity at 10 µM [%]
1,Cc1cnn(CCNC(C)C(=O)Nc2ccc(Cl)cn2)c1 (stereo not drawn),0.858
2,Cc1cnn(CCNCC(=O)Nc2ccc(Cl)cn2)c1,1.93
3,O=C(c1coc(-c2ccccc2)n1)N1CCCCC1,11.2
4,N#Cc1cccc(OCc2ccoc2C(=O)N2CCCCC2)c1,-6.57
5,CCN(Cc1ccco1)C(C)c1nc(C)no1 (stereo not drawn),-10.1
6,COc1ccnc(NC(Cc2ccccc2)C(N)=O)n1 (stereo not drawn),20.7
7,CSCc1cc(F)ccc1CNC(=O)N1CCCC1,5.58
8,O=C(CS(=O)(=O)c1ccc(Cl)cc1)NC1CCCc2ccccc21 (stereo not drawn),1.03
9,Cc1noc(C)c1C(=O)NCCN1CCN(c2ccccc2)CC1,-10.8
10,CCc1nc(CCNC(=O)NC2CCSCC2)cs1,-5.55
11,CCn1cnnc1C1CCN(C(=O)CC(C)n2cccc2)CC1 (stereo not drawn),-1.49
12,Cc1ccccc1-n1cnnc1SCC(=O)NCC1CCCO1 (stereo not drawn),-1.15
13,CCC(C)NC(=O)c1ccc(CNC(=O)CC(C)(C)C)cc1 (stereo not drawn),10
14,CCCNC(=O)CNc1cc(C(=O)NCC(F)(F)F)cc(F)c1C,10
15,CCc1nsc(N2CCN(CC(=O)Nc3c(C)n[nH]c3C)CC2)n1,-3.63
16,CCC1CN(Cc2c(O)ccc3oc4c(c23)CCCC4)CCO1 (stereo not drawn),2.03
17,O=C(CCNc1ncccn1)NCc1cccc(OC(F)F)c1,-1.75
18,Cc1nn(C)c(N2CCOCC2)c1CNCC1CCS(=O)(=O)C1 (stereo not drawn),-2.09
19,CCCOc1cccc(NC(=O)NC2CCc3nc(C)nn3C2)c1 (stereo not drawn),-1.65
20,N#Cc1cccc(CNC(=O)C2=NN(c3ccccc3)C(=O)CN2)c1,-3.44
21,Cc1cc(C)n(-c2ccc(N3CCC4(CC3)OCCO4)nc2)n1,-4.84
22,O=C(CSc1ccc2c(c1)OCCO2)NS(=O)(=O)c1cccs1,-3.13
23,NC(=O)CN1CCCN(C(=O)c2ccn(-c3ccc(F)cc3)n2)CC1,-5.69

row,Structure (SMILES),cytotoxicity at 10 µM [%]
1,O=C(CSc1ccc2c(c1)OCCO2)NS(=O)(=O)c1cccnc1,-5.72
2,O=C(CSc1ccc2c(c1)OCCO2)NS(=O)(=O)c1ccccc1,-2.56
3,COc1cc(NC(=O)c2cscn2)ncn1,3.12
4,CC1CCCN(C(=O)CCNS(=O)(=O)c2cccnc2)C1 (stereo not drawn),-11
5,COc1ccc(NC(=O)CSc2nc(C)c(C)c(C)c2C#N)cn1,-0.82
6,CCN1CCN(CCC(=O)NC2CC(c3cccc(Cl)c3)C2)CC1 (stereo not drawn),-7.37
7,CCc1nc(C2CCCN(c3ncccn3)C2)no1 (stereo not drawn),-0.996
8,COCCN1CCN(CC(=O)N(C)Cc2ccc(F)cc2)CC1C (stereo not drawn),-145
9,CN(C)C(=O)c1csc(-c2ccoc2)n1,-1.13
10,OCC1(CNC2CCc3cc4c(cc32)OCCO4)CC1 (stereo not drawn),-3.37
11,Cc1sc2nc(SC(C)c3nc(C(C)(C)C)no3)nc(N)c2c1C (stereo not drawn),-1.13
12,CC(C)N(C(=O)c1csc(-c2ccoc2)n1)C1CCOCC1,-1.18
13,Cc1n[nH]c(C2CN(Cc3ncc(C(C)C)o3)CCO2)n1 (stereo not drawn),-6.32
14,CN(CC1CCC1)C(=O)c1ccc(-c2nc(C3CC3)n[nH]2)cc1,-3.26
15,O=C(CC1CCCO1)Nc1ccc2c(ccn2CCN2CCOCC2)c1 (stereo not drawn),2.55
16,Cc1cc(CS(=O)(=O)NCC2CCCCC2)on1,-18.7
17,O=C(c1ccnc(NC2CC2)c1)N1CCCC1c1cccc(Br)c1 (stereo not drawn),-6.58
18,CN(CCc1cccs1)C(=O)Nc1cccc(S(C)(=O)=O)c1,-8.77
19,CC(C)C(C)(O)CNC(=O)Nc1ccccn1 (stereo not drawn),4.77
20,CCCC(Cn1cnc(-c2ccccc2)c1-c1cncn1CC)N(C)C (stereo not drawn),7.59
21,c1cc(-c2cc(C3CCN(Cc4cncnc4)C3)ccn2)ccn1 (stereo not drawn),-0.969
22,CSCCC(=O)N1CCc2c(ncnc2N2CCOCC2)C1,-4.88
23,CN1CCN(CCn2cnc3c(F)cccc3c2=O)CC1,-1.67

row,Structure (SMILES),cytotoxicity at 10 µM [%]
1,O=C(c1cnccn1)N1CCCC(Cn2cc(C3CC3)nn2)C1 (stereo not drawn),-5.9
2,Cc1cc(C(=O)NCCc2cn3nc(C)sc3n2)c(C)o1,5.68
3,COc1ccccc1Oc1ncccc1CNC(=O)C(C)CN (stereo not drawn),0.884
4,COc1cccc(-n2cc(-c3ccnc(N[C@@H](CO)C(C)C)n3)cn2)c1,-1.15
5,CCc1ccc2nc(C)cc(C(=O)N[C@@H]3CNC[C@H]3O)c2c1,-11
6,COCc1noc(-c2ccc(N(C)Cc3nccs3)nc2)n1,-1.57
7,CCn1c(C2CCCN(Cc3cc(F)ccc3OC)C2)nn(C)c1=O (stereo not drawn),-4.12
8,CCCn1ncc(C(=O)N2CCN(C3CCSCC3)CC2)c1C,-148
9,COCCOCC(=O)N1CCC(c2ccccc2F)C1 (stereo not drawn),-6.45
10,Cc1nc(C(C)C)sc1C(=O)N(C)CCCc1cnn(C)c1,-4.6
11,O=C(c1cnccn1)N1CCCC(Cn2cc(C3CCCC3)nn2)C1 (stereo not drawn),-4.86
12,O=C1CCC2(CCCN(C(=O)c3ccc[nH]3)C2)CN1Cc1cccnc1 (stereo not drawn),9.88
13,CCN(C)CC(C)Cn1cnc(-c2ccccc2)c1C (stereo not drawn),-3.06
14,Cc1cc(N2Cc3cnn(CCO)c3C2)nc(-c2ccccc2O)n1,-162
15,O=C(Nc1ccc(-c2nc3c([nH]2)CCNC3)cc1)N1CCCC1,-4.36
16,CCOc1ccc(-c2ccc3c(c2)OCO3)cc1C(N)=O,5.17
17,CN(CCC(O)c1ccccc1)c1cc(N2CCOCC2)ncn1 (stereo not drawn),-148
18,CCNC(=O)c1ccnc(CC2COc3c(cccc3OC)C2)c1 (stereo not drawn),0.441
19,O=C(N[C@H]1COC[C@@H]1N1CCCC1)c1c[nH]nc1C1CCCCC1,-5.59
20,COc1ccccc1[C@@H]1CN(Cc2cnn(C)c2C)C[C@H]1C(=O)O,-3.53
21,CC(C)(C)n1cc(C2=CCN(CCNC(=O)c3ccccc3)CC2)cn1,-0.262
22,COc1ncccc1-c1nc(-c2ccccn2)nn1C1CCS(=O)(=O)C1 (stereo not drawn),-6.1
23,Fc1cnccc1CN1CCC2(CCNCC2)C1,-123

row,Structure (SMILES),cytotoxicity at 10 µM [%]
1,CC(C)Cc1cc(CNC(=O)C2CCCN(Cc3ccco3)C2)no1 (stereo not drawn),3.11
2,Cc1ccsc1CNC(=O)NC(C)c1ccc2c(c1)CCC(=O)N2 (stereo not drawn),5.31
3,Fc1ccc(-c2nnc(CN3CCCC(Cn4cncn4)C3)o2)cc1 (stereo not drawn),-4.87
4,Cc1nc(-c2ccc(Cl)s2)sc1C(=O)NCCCC(N)=O,-5.6
5,CC(NC(=O)NCCCN1CCc2ccccc2C1)c1nncn1C (stereo not drawn),-2.6
6,COc1c(C2CCCN2CC(=O)Nc2cc(C)on2)c(C)nn1C (stereo not drawn),-1.19
7,Cc1cnc(C(=O)N2CCC(C(=O)c3cc(F)ccc3F)CC2)cn1,-5.88
8,Cc1nc(CN2CCCC(NCC(=O)Nc3cccnc3)C2)no1 (stereo not drawn),0.0757
9,Cc1ccc(CN2C[C@H](OCCN(C)C)[C@H]3OCCC[C@H]32)o1,-146
10,COc1cccc(CC(=O)N2CCN(C)c3ncccc3C2)c1,2.33
11,CCN1CCN(C)C2(CCN(Cc3ccc(C)o3)CC2)C1=O,-7.1
12,O=C1CC2(CCN(Cc3cccnc3)C2)CN1c1cccc(F)c1 (stereo not drawn),-147
13,O=c1ccc2c(n1Cc1cccnc1)CCN(Cc1ccoc1)CC2,-140
14,Cn1c2c(ccc1=O)CCN(Cc1ccoc1)CC2,-153
15,O=C(Nc1cccc(C(=O)OCC2CCCN2)c1)c1ccoc1 (stereo not drawn),-3.06
16,COCc1nn(CC2CC2)c2c1CN(Cc1cccs1)CC2,0.994
17,CCc1ccc(NS(=O)(=O)C=c2[nH]c(=O)n3cccc3c2=O)cc1,8.45
18,Cc1nc(C)c(CC(=O)N2C[C@@H]3CC[C@H]2CN(c2cnccn2)C3)s1,10.1
19,CC(C)c1cc(C(=O)N2C[C@@H]3CC[C@H]2CN(Cc2cscn2)C3)no1,1.27
20,CNc1nc2cn(-c3cccc(OC)c3)c(=O)c-2c[nH]1,6.04
21,CCCn1nccc1NC(=O)CN1CCCC1Cn1nc(C)nc1C (stereo not drawn),-6.84
